High-throughput results as filed in PubChem BioAssay.
SENP8 block-1 – inhibitors of human SENP8 protease. inhibition, % at 10 µM. 1.2% of 330,000 active. Q96LD8. purified SENP8, Z-RLRGG-aminoluciferin cleavage, luminescence; in the data active = inhibition above about 50%
Target sequence (Q96LD8 whole entry, looked up): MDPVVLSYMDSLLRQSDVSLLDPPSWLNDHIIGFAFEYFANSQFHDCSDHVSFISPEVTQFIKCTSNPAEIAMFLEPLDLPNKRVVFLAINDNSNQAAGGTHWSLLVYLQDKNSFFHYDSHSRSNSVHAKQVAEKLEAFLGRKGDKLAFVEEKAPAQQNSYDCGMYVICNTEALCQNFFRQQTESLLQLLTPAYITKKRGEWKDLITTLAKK
SENP1 FRET inh – SENP1 (human) catalytic domain inhibition; Q9P0U3; recombinant SENP1 catalytic domain, CyPet-SUMO1-YPet FRET cleavage; inhibition, % at 10 µM; 0.21% of 360,000 active; AID 624204;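 active = inhibition at least 30% at 10 µM, raw YFP signal under a set limit, fluorescence ratio 0.5 to 1.5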;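 also: 0% = enzyme with DMSO and 100% = no enzyme wells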
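System: Recombinant human SENP1 catalytic domain, His6-tagged | Incubation: Enzyme reaction for 50 min at room temperature, dark | Medium: Tris pH 8 with BME, BSA, NP40 and catalase | Also added: 25 nM SUMO1 FRET substrate | Compound: 10 µM single point, 0.5% DMSO | Measured by: FRET fluorescence in CFP and YFP emission channels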
SENP7 inh – inhibitors of human SENP7 protease; Q9BQF6; recombinant SENP7, Z-RLRGG-aminoluciferin luminescence, 40 min; inhibition, % at 5 µM; 1.5% of 330,000 active;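 active = inhibition above about 50% at the single test dose, limit read from the data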;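 also: plate controls were DMSO with enzyme for no effect and no enzyme buffer wells for full effect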
Target sequence (Q9BQF6 706-1050 limits assumed): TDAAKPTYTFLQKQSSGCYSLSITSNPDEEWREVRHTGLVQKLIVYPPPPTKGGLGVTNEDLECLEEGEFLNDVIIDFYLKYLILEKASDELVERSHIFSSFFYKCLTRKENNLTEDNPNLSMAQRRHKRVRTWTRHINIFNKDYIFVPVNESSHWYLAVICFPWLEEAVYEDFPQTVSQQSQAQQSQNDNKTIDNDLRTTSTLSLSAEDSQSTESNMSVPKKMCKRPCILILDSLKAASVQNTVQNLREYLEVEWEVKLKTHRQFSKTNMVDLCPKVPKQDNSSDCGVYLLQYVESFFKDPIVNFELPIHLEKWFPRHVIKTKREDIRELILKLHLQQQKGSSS
SENP6 inh – SENP6 protease inhibition; Q9GZR1; Recombinant SENP6 catalytic domain, aminoluciferin luminescence; inhibition, % at 10 µM; 1.8% of 330,000 active; AID 2599;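 active = inhibition above about 50% at the single tested dose, limit read from the data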;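 also: plate controls were DMSO wells with enzyme for no effect and DMSO wells lacking enzyme for full effect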
HSP90 inh – blocks HSP90-mediated luciferase refolding in reticulocyte lysate. Rabbit reticulocyte lysate, luciferase refolding luminescence, 3 h. inhibition, % at 5.6 µM. 0.91% of 290,000 active;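 active = inhibition above the screen-wide mean plus 3 SD, computed separately per campaign, cut at about 16% in these data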;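 also: 0% = DMSO wells and 100% = 60 µM geldanamycin wells; inhibitors lower the luminescence because luciferase stays unfolded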
SENP8 block-2 – blocks human SENP8 cleavage of Nedd8 substrate. inhibition, % at 20 µM. Q96LD8. 0.64% of 360,000 active. recombinant SENP8, Nedd8 substrate fluorescence. AID 602440; in the data active = inhibition mostly above about 40%, no sharp cut-off; inactive = mostly below about 27%
HSP90 inh confirm – HSP90 inhibition, confirmation assay | shares compounds with HSP90 inh | AID 1846 | inhibition, % at 5.9 µM | 64% of 2,300 active | rabbit reticulocyte lysate, luciferase refolding luminescence, 3 h; in the data active = inhibition above about 18%;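 also: 0% = vehicle wells and 100% = reference inhibitor wells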
luciferase ctr – counter-screen for HSP90 inhibitors: inhibitors of firefly luciferase; shares compounds with HSP90 inh; purified native firefly luciferase, luminescence; 48% of 2,300 active; inhibition, % at 5.9 µM;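 active = inhibition above the mean inhibition of all tested sample wells plus 3 SD, cut at about 10% in these data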;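 also: 0% = DMSO with luciferase and 100% = wells lacking luciferase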
SENP8 confirm – human SENP8 inhibition, confirmed. shares compounds with SENP7 inh. Recombinant SENP8, Z-RLRGG-aminoluciferin luminescence, 60 min. inhibition, % at 12.5 µM. 40% of 6,200 active. AID 488912;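 active = mean inhibition across replicates above about 50%, limit read from the data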
SENP6 conf – human SENP6 inhibition, confirmed. shares compounds with SENP7 inh. recombinant SENP6, Z-RLRGG-aminoluciferin luminescence. inhibition, % at 12.5 µM. 58% of 6,200 active
SENP7 confirm – human SENP7 inhibition, confirmed; AID 488917; inhibition, % at 12.5 µM; shares compounds with SENP7 inh; recombinant SENP7, Z-RLRGG-aminoluciferin luminescence, 40 min; 69% of 6,200 active
Casp3 select – inhibits human caspase-3 in SENP selectivity test; inhibition, % at 12.5 µM; purified caspase-3, Z-DEVD-aminoluciferin luminescence, 60 min; 60% of 6,200 active; shares compounds with SENP7 inh;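 active = mean inhibition above about 50%, limit read from the data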;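 also: plate controls were enzyme with DMSO for no effect and wells without caspase-3 for full effect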
SENP luc ctr – interferes with luciferase luminescence in SENP counter-screen. shares compounds with SENP7 inh. Pre-incubated SENP8/Z-RLRGG-aminoluciferin, luciferase luminescence interference. inhibition, % at 12.5 µM. 39% of 6,200 active. AID 488919;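 active = mean inhibition above about 50% when retested at one dose, limit read from the data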;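 also: plate controls were DMSO wells with completed reaction for no effect and substrate without enzyme for full effect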
Active calls of the source: *. Only some compounds are listed: those with a hit (about 2.9% of all), similar ones and a draw of the others.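 The calls were made as follows, unless noted: active = mean inhibition above about 50% in the one-dose retest (limit read from the data); inactive = the rest.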

Screening OCCC1CCCCN1CC(O)COCc1ccc(Cl)cc1 (centres undefined) returned SENP8 block-1 -2.6, SENP1 FRET inh -1.0, SENP7 inh -0.7, SENP6 inh -12.1, HSP90 inh -0.7 and SENP8 block-2 16.1.
Screening O=C(O)c1cccc(-c2nc3ccccc3[nH]2)c1 returned SENP8 block-1 94.4*, SENP1 FRET inh 1.1, SENP7 inh 99.4*, SENP6 inh 93.9*, HSP90 inh 72.7*, SENP8 block-2 -50.7, HSP90 inh confirm 80.2*, luciferase ctr 60.1*, SENP8 confirm 95.9*, SENP6 conf 96.8*, SENP7 confirm 100.5*, Casp3 select 89.1* and SENP luc ctr 95.7*.
`Cc1ccc(-c2nc(C)c(C(=O)O)s2)cc1` gave SENP8 block-1 93.4*, SENP1 FRET inh 2.5, SENP7 inh 97.5*, SENP6 inh 95.0*, HSP90 inh 74.5*, SENP8 block-2 -24.9, HSP90 inh confirm 84.9*, luciferase ctr 17.1*, SENP8 confirm 98.9*, SENP6 conf 99.7*, SENP7 confirm 103.2*, Casp3 select 92.3* and SENP luc ctr 98.2*.
CCN1C(=O)[C@H]2[C@H]3CN=C(SCc4ccc(C)cc4)N3[C@@](Cc3ccccc3)(C(=O)OC)[C@H]2C1=O was read as SENP1 FRET inh 1.5, SENP7 inh 0.8 and SENP8 block-2 8.0.
For CSc1ccc(/C=N/NC(=O)CNc2ccc3ccccc3c2)cc1 the results were SENP8 block-1 -5.0, SENP1 FRET inh -15.9, SENP7 inh -0.1, SENP6 inh -1.0, HSP90 inh 8.3 and SENP8 block-2 -258.7.
For O=[N+]([O-])c1cccc(C=NNc2ccccc2)c1 the results were SENP1 FRET inh 0.6 and SENP8 block-2 9.7.
O=C(Nc1nc2ccccc2[nH]1)c1ccc(Cl)cc1 was read as SENP8 block-1 87.1*, SENP1 FRET inh -0.7, SENP7 inh 90.1*, SENP6 inh 93.2*, HSP90 inh 46.0*, SENP8 block-2 -38.1, HSP90 inh confirm 65.0*, luciferase ctr 57.9*, SENP8 confirm 42.1, SENP6 conf 92.0*, SENP7 confirm 99.9*, Casp3 select 93.2* and SENP luc ctr 24.1.
`Cc1ccccc1NC(=S)Nc1cccc2cnccc12` gave SENP8 block-1 87.9*, SENP1 FRET inh -13.8, SENP7 inh 85.9*, SENP6 inh 97.8*, HSP90 inh 73.3*, SENP8 block-2 -152.3, HSP90 inh confirm -2.8, luciferase ctr -6.8, SENP8 confirm 15.5, SENP6 conf 32.8, SENP7 confirm 19.0, Casp3 select 10.2 and SENP luc ctr 6.0.
`O=C(NC1CCCCC1)C(c1ccc(F)cc1)N(CCCN1CCOCC1)C(=O)c1ccc(CN2CCOCC2)o1` (centres undefined) gave SENP8 block-1 6.7, SENP1 FRET inh -2.1, SENP7 inh 6.3, SENP6 inh 18.6, HSP90 inh -2.0 and SENP8 block-2 18.2.
COc1ccc2oc(C(=O)Nc3ccccn3)c(C)c2c1 was read as SENP8 block-1 77.4*, SENP1 FRET inh -8.1, SENP7 inh 92.1*, SENP6 inh 86.9*, HSP90 inh 24.7*, SENP8 block-2 -145.1, HSP90 inh confirm 46.3*, luciferase ctr 33.9*, SENP8 confirm 84.7*, SENP6 conf 84.8*, SENP7 confirm 97.8*, Casp3 select 88.0* and SENP luc ctr 87.9*.
Screening Cc1ccc(S(=O)(=O)NCC(=O)NCC(=O)NCCc2ccc(Cl)cc2)cc1C returned SENP1 FRET inh -0.7 and SENP8 block-2 18.1.
`CC(=O)c1sc(NC(=O)c2ccc(Cl)cc2)nc1C` gave SENP8 block-1 36.8, SENP1 FRET inh -3.7, SENP7 inh 71.9*, SENP6 inh -0.4, HSP90 inh 42.1*, SENP8 block-2 -27.0, HSP90 inh confirm 24.7*, luciferase ctr -16.1, SENP8 confirm 17.1, SENP6 conf 17.5, SENP7 confirm 6.7, Casp3 select 25.3 and SENP luc ctr 9.1.
Screening COc1ccc(N(CC(=O)NCCSc2ccccc2)S(=O)(=O)c2ccccc2)c(OC)c1 returned SENP8 block-1 8.5, SENP1 FRET inh 3.0, SENP7 inh 1.4, SENP6 inh 0.0 and SENP8 block-2 17.6.
O=c1c(C=NCc2cccnc2)c(C(F)(F)F)[nH]n1-c1nc2ccccc2s1 was read as SENP8 block-1 97.2*, SENP1 FRET inh -2.1, SENP7 inh 98.9*, SENP6 inh 97.2*, HSP90 inh 41.7*, SENP8 block-2 4.2, HSP90 inh confirm 35.3*, luciferase ctr 11.4*, SENP8 confirm 99.8*, SENP6 conf 100.8*, SENP7 confirm 103.2*, Casp3 select 99.1* and SENP luc ctr 99.0*.
For Brc1ccc2c(c1)C(c1ccc(N3CCOCC3)cc1)=NNC(c1cccs1)=N2 the results were SENP8 block-1 -4.5, SENP1 FRET inh 48.9, SENP7 inh 1.4, SENP6 inh 4.4, HSP90 inh -1.2 and SENP8 block-2 -72.5.
For Cc1ccc2nc(-c3ccc(NC(=O)C4CCCO4)cc3)[nH]c2c1 (centres undefined) the results were SENP8 block-1 7.7, SENP1 FRET inh 1.4, SENP7 inh 40.2, SENP6 inh 53.1*, HSP90 inh 24.1*, SENP8 block-2 -268.2, HSP90 inh confirm 54.8*, luciferase ctr 35.2*, SENP8 confirm 45.1, SENP6 conf 40.9, SENP7 confirm 67.8*, Casp3 select 57.6* and SENP luc ctr 44.9.
Screening O=C(Nc1ccc(F)cc1)C(c1ccnc2ccccc12)N1CCN(C(=O)c2ccco2)CC1 (centres undefined) returned SENP1 FRET inh -0.1 and SENP8 block-2 10.3.
